# Assay results gathered from unrelated publications.
# Protocols differ between the studies behind these lines.
# Target: Mitogen-activated protein kinase kinase kinase 9 (MAP3K9, Homo sapiens, UniProt P80192)
SMILES,read-out,mode,method,concentration,measurement,value
Nc1ncc(-c2nc(N3CCOCC3)nc(N3CCOCC3)n2)c(C(F)F)n1,binding,,competition with immobilised ligand,10 µM,remaining binding,42%
Cn1cc(-c2cccc(N3CCc4c(sc5c4CC(C)(C)C5)C3=O)c2CO)cc(Nc2ccncn2)c1=O,enzyme activity,inhibitor,,1 µM,inhibition,-3%
C#Cc1n[nH]c2c(-c3cn([C@@H](C)c4ccccc4)c(=O)[nH]c3=O)cc(F)cc12,enzyme activity,inhibitor,,0.1 µM,inhibition,11%
Cc1nn(C)cc1-c1nc2c(N3CCN(Cc4ccc(Cl)cc4)CC3)c(Cl)cnc2[nH]1,binding,,competition with immobilised ligand,1 µM,remaining binding,15%
COc1cc(Nc2ncc(F)c(Nc3ccc4c(n3)NC(=O)C(C)(C)O4)n2)cc(OC)c1OC,binding,,competition with immobilised ligand,10 µM,inhibition,99%
C#Cc1n[nH]c2c(-c3cn([C@@H](C)c4ccccn4)c(=O)[nH]c3=O)cc(F)cc12,enzyme activity,inhibitor,,0.1 µM,inhibition,8%
N#CC1(c2ccccn2)CCN(Cc2cc(C(=O)O)c(=O)n3ccccc23)CC1,cell-free assay,,competition with immobilised ligand,1 µM,remaining binding,92%
CC(C)(C)c1cc(C=C(C#N)C#N)cc(Br)c1O,enzyme activity,inhibitor,,0.5 µM,remaining activity,90.2%
Cn1cc(-c2cc(F)cc(N3CCn4c(cc5c4CCCC5)C3=O)c2CO)cc(Nc2ccc(N3CCN(C4COC4)CC3)cn2)c1=O,enzyme activity,inhibitor,,0.1 µM,inhibition,4%
Cn1cncc1[C@](O)(COc1ccc(C#N)cc1-c1ccc(OC(F)(F)F)cc1)c1ccc(C#N)cc1,cell-free assay,,competition with immobilised ligand,1 µM,remaining binding,81%
O=c1[nH]c2ccccc2n1C1CCN(Cc2ccc(-c3[nH]c4cc5ncnc5cc4nc3-c3ccccc3)cc2)CC1,cell-free assay,,,0.5 µM,remaining signal,93.9%
COc1ncccc1-c1cnn2ccc(N3CCN(C(=O)OC(C)C)CC3)nc12,binding,,competition with immobilised ligand,1 µM,remaining binding,100%
